Laboratory results as given in ChEMBL document CHEMBL1154924, “Carbonic anhydrase activators: Activation of the beta-carbonic anhydrase from the pathogenic yeast Candida glabrata with amines and amino acids” (Bioorg Med Chem Lett, 2010).

Tests used:
[1] = target: T1, Carbonic anhydrase (Candida glabrata CBS 138) (UniProt Q6FTL6); assay: Activation of Candida glabrata recombinant carbonic anhydrase by stopped flow CO2 hydration method; conditions: Nakaseomyces glabratus
T1 sequence (whole entry): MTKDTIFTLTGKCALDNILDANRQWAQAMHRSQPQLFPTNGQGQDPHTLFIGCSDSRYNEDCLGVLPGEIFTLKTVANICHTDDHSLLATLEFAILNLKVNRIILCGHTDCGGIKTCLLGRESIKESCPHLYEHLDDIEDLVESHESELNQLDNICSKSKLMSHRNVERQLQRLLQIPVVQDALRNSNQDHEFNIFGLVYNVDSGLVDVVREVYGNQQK
Summary of the method: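 Recombinant yeast enzyme; stopped-flow CO2 hydration at 25 °C in 20 mM Tris (pH 8.3) and 20 mM NaClO4, with 0.2 mM phenol red read at 557 nm over 10 s. CO2 was 1.7–17 mM. Activators came from 10 mM aqueous stocks and were preincubated 15 min at room temperature with enzyme. Uncatalyzed rates were subtracted. KA was fitted from catalytic enhancement versus activator concentration; mean ± standard error of three assays.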

[2] = target: T2, Carbonic anhydrase (Methanobacterium thermoautotrophicum) (UniProt Q50565); assay: Activation of archaea Methanobacterium thermoautotrophicum recombinant carbonic anhydrase by stopped flow CO2 hydration method; conditions: Methanothermobacter thermautotrophicus
T2 sequence (whole entry): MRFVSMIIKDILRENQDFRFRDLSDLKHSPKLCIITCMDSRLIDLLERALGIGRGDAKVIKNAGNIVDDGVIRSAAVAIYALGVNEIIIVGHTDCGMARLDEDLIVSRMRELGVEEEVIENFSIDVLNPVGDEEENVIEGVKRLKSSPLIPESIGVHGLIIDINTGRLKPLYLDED

[3] = target: T3, Carbonic anhydrase (Saccharomyces cerevisiae S288c) (UniProt P53615); assay: Activation of Saccharomyces cerevisiae recombinant Nce103p by stopped flow CO2 hydration method
T3 sequence (whole entry): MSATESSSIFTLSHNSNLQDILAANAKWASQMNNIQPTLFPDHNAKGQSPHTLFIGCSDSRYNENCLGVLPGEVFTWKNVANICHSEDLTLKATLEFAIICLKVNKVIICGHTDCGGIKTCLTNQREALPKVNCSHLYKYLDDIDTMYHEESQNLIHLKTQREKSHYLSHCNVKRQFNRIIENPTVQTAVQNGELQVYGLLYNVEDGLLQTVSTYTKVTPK

[4] = target: Carbonic anhydrase 2 (Homo sapiens) (UniProt P00918); assay: Activation of human recombinant carbonic anhydrase isoenzyme 2 by stopped flow CO2 hydration method
[5] = system: NCCc1c[nH]cn1; conditions: Homo sapiens

For `NCCN1CCOCC1`, the Ka [1] was 10.1 µM and the Ka [2] was 18.5 µM.

Work on `NCCc1ccc(O)c(O)c1` yielded a Ka [1] of 27.6 µM and a Ka [2] of 51 µM.

In the case of `Nc1ccc(C[C@H](N)C(=O)O)cc1`, the Ka [1] is reported as 31.6 µM and the Ka [2] is reported as 89 µM.

Compound `CNC[C@@H](O)c1ccc(O)c(O)c1` has a Ka [1] of 10.8 µM and a Ka [2] of 11.5 µM.

In the case of `N[C@@H](Cc1c[nH]cn1)C(=O)O`, the Ka [1] is reported as 37 µM and the Ka [2] is reported as 69 µM.

For `NCCc1c[nH]c2ccc(O)cc12`, the Ka [1] was 16.7 µM and the Ka [2] was 62 µM.

Compound `N[C@H](Cc1ccc(O)cc1)C(=O)O` has a Ka [1] of 7.1 µM, a Ka [3] of 84 µM and a Ka [4] of 0.058 µM. The Ka [2] was 19.2 µM.

In the case of `N[C@H](Cc1c[nH]c2ccccc12)C(=O)O`, the Ka [1] is reported as 12.1 µM and the Ka [2] is reported as 41 µM.

`NCc1ccccn1` gave a Ka [1] of 15 µM and a Ka [2] of 18.7 µM.

`NCCc1ccccn1` was tested, and the Ka [1] was 16.3 µM and the Ka [2] was 40 µM.

Compound `NCCN1CCNCC1` has a Ka [1] of 14.9 µM and a Ka [2] of 13.8 µM.

`N[C@H](Cc1ccc(O)c(O)c1)C(=O)O` gave a Ka [1] of 15.1 µM and a Ka [2] of 15.6 µM.

In the case of `N[C@@H](Cc1ccc(O)c(O)c1)C(=O)O`, the Ka [1] is reported as 23.3 µM and the Ka [2] is reported as 11.4 µM.

For `N[C@H](Cc1c[nH]cn1)C(=O)O`, the Ka [1] was 21.2 µM and the Ka [2] was 57 µM.

For “Carbonic anhydrase 2 (Homo sapiens) (from UniProt P00918)”, the Km [5] was 9.3 mM.

Work on `NCCc1c[nH]cn1` yielded a Ka [1] of 27.4 µM and a Ka [2] of 76 µM.

Work on `N[C@@H](Cc1c[nH]c2ccccc12)C(=O)O` yielded a Ka [1] of 22.8 µM and a Ka [2] of 16.9 µM.

`N[C@@H](Cc1ccc(O)cc1)C(=O)O` was tested, and the Ka [1] was 9.5 µM and the Ka [2] was 10.5 µM.
